# Screens as filed in PubChem.
# The entries come from a sample that favours hits as a whole.
# ABCB6 inh MLPCN: human ABCB6 transporter inhibition. K562-ABCB6 porphyrin accumulation, flow cytometry, 1 h; active compounds read low. hit rate 0.19% among 360,000. Q9NP58. fluorescence ratio to DMSO, % at 10 µM;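 active = fluorescence ratio to DMSO below 75%, the collection mean minus 3 SD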;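 also: signal is porphyrin accumulated inside mitochondria; lower ratio means ABCB6 inhibition with less porphyrin fluorescence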
# Xi reactivation: activators of X-chromosome reactivation in mouse fibroblasts; activation, % at 7.58 µM; AID 743238; XiGFP mouse fibroblasts, % GFP-positive cells imaging, 3 d; cells co-treated with 5-aza-dC sensitizer; scaled so ellipticine positive control = 100%; hit rate 0.055% among 360,000;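 active = mean normalized replicate activation at least 10% and every replicate at or above 10%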
#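 Assay system – SV40-immortalized XiGFP fibroblast cells, line 68-5-11 · Buffer or medium – DMEM supplemented with 5-aza-dC as sensitizing agent · Dosing – one concentration, pinned · Benchmarks – positive control ellipticine, 6 µM final · Times – 3 days compound exposure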
# Myeloid diff MLP: promotes myeloid progenitor differentiation; calls only at 10 µM; ER-HoxA9 myeloid progenitors, lysozyme-GFP differentiation, flow cytometry; hit rate 1% among 360,000;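 active = normalized GFP-positive differentiation at or above the plate's own cutoff, the solvent-only control mean plus 3 SD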;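 also: cells exposed to compound for four days before flow analysis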
# Myeloid diff CP1: promotes myeloid progenitor differentiation; shares compounds with Myeloid diff MLP; ER-HoxA9 myeloid progenitors, GFP/Mac1 double-positive flow; calls only; hit rate 2% among 2,300;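 active = share of green or green-and-red cells above 9 and 9% in run 1 or 4 and 3% in run 2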
# GFP autofluor: counter-screen for myeloid differentiation promoters: compound fluorescence; shares compounds with Myeloid diff MLP; ER-HoxA9 myeloid progenitors, no estrogen, GFP autofluorescence flow cytometry; vehicle wells 0%, positive control 100%; fluorescence response, % (no concentration beside the values); hit rate 7.4% among 2,300; AID 651707;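 active = over 5% cells positive for green fluorescent reporter, or over 2% positive for both it and APC stain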
# Hits are given with their value; 0 = inactive; - = not tested or not shown; + = active, no number.
SMILES,ABCB6 inh MLPCN,Xi reactivation,Myeloid diff MLP,Myeloid diff CP1,GFP autofluor
OCC[C@H]1C[C@H](O)[C@@H](O)[C@@]2(OCCCc3ccccc32)O1,0,0,+,0,0
CO[C@H]1CN(C)C(=O)c2cc(NS(=O)(=O)c3ccc(C)cc3)ccc2OC[C@H](C)N(Cc2nccs2)C[C@@H]1C,-,0,-,-,-
Cc1nc(Nc2ccc(Cl)cc2)c2nnn(Cc3ccccc3)c2n1,0,0,0,-,-
CCC(C(=O)NC1CCCC1)N(Cc1cccs1)C(=O)Cn1nnc(-c2ccc(OC)c(OC)c2)n1 (stereo not given),0,-,0,-,-
COc1ccc(Cl)cc1CC1(C)C(=O)Nc2ccc(-c3ccccc3OC)cc21 (stereo not given),0,0,+,0,0
CCCCc1c(O)nc(SCC(=O)N2CCCCC2)[nH]c1=O,0,0,0,-,-
C[C@@]12C(=O)N(c3cccc(Cl)c3)C(=O)N1[C@H](c1ccc(Cl)cc1)[C@@H]1C(=O)N(C3CCCCC3)C(=O)[C@@H]12,0,0,+,0,0
CN1/C(=C\C=C2/SC(=S)N(CC(=O)O)C2=O)C(C)(C)c2ccccc21,0,0,0,-,-
O=C(Cn1sc2ccccc2c1=O)NC12CC3CC(CC(C3)C1)C2,0,-,0,-,-
Cc1ccccc1N1C(=O)CSC1=C(C#N)C#N,0,0,0,-,-
COc1cc(C(=O)OC(C)C(=O)N2CCCC2)cc2c1OCCO2 (stereo not given),0,0,0,0,0
CO[C@@H]1CN(C)C(=O)c2ccc(NS(=O)(=O)CC(F)(F)F)cc2OC[C@@H](C)NC[C@@H]1C,-,0,-,-,-
O=C(O)c1cccc(NC2=C(Cl)C(=O)c3ccccc3C2=O)c1,0,0,+,0,0
CC1=NNC(=O)C1CC(=O)N/N=C/C(Br)=C/c1ccccc1 (stereo not given),0,0,0,-,-
C[C@@H]1CCCCO[C@@H](CN(C)C(=O)Cc2ccccc2)[C@@H](C)CN([C@@H](C)CO)C(=O)c2cc(NS(=O)(=O)c3cn(C)cn3)ccc2O1,-,0,-,-,-
c1ccc(OCCSc2nnc3sc4ccccc4n23)cc1,0,-,0,0,0
CC1CCN(c2nc(CN3CCCCC3)nc3scc(-c4ccccc4)c23)CC1,0,0,0,0,0
COc1ccc(C(=O)N=C2SC3CS(=O)(=O)CC3N2Cc2ccc(OC)c(OC)c2)cc1 (stereo not given),0,0,0,-,-
C[C@H](CO)N1C[C@H](C)[C@H](CN(C)C(=O)C2CCCCC2)OCc2cn(nn2)CCCC1=O,-,0,-,-,-
C=CCn1c(C)cc(-c2csc(NC(=O)C3=COCCO3)n2)c1C,0,0,0,-,-
COc1ccc2c3c([nH]c2c1)[C@H](CO)N(C(=O)c1ccccc1)CC31CCN(C(=O)CC2CC2)CC1,-,0,-,-,-
COc1ccc(NC(=O)c2ccco2)cc1NC(=O)c1ccco1,0,-,0,0,0
CN1CCc2c(sc(/N=C/c3c[nH]c4ccccc34)c2C(N)=O)C1,0,0,+,0,0
Cc1cc(C)n(Cc2ccc(C(=O)O)o2)n1,-,-,0,-,-
CN1/C(=C/C(=S)NC(=O)C2CCC2)C(C)(C)c2ccccc21,0,0,0,0,0
SMILES,ABCB6 inh MLPCN,Xi reactivation,Myeloid diff MLP,Myeloid diff CP1,GFP autofluor
Cc1ccc(-n2nnnc2Sc2nc([N+](=O)[O-])nn2C)cc1,0,0,+,0,0
C=CCNC(=O)C1CCCN(S(C)(=O)=O)C1 (stereo not given),0,-,0,0,0
C[C@@H]1CN([C@H](C)CO)C(=O)Cc2cc(NC(=O)Cn3cnnn3)ccc2O[C@H]1CN(C)Cc1ccccc1,-,0,-,-,-
C[C@@H]1CN([C@H](C)CO)C(=O)c2cc(NC(=O)c3ccncc3)ccc2O[C@@H](C)CCCCO[C@@H]1CN(C)S(=O)(=O)c1ccccc1,-,0,-,-,-
NCC[C@@H]1CC[C@H](NC(=O)C2CCCC2)[C@H](CO)O1,-,0,-,-,-
O=C1/C(=C\c2cc([N+](=O)[O-])ccc2O)SC(=S)N1Cc1ccc(Cl)cc1,0,0,0,0,74
COc1cccc(S(=O)(=O)Nc2ccc3c(c2)[C@@H]2C[C@H](CC(=O)NCc4ccccc4F)O[C@H](CO)[C@@H]2O3)c1,-,0,-,-,-
COc1ccccc1OCc1nnc(SCCN2CCOCC2)o1,0,-,0,0,0
Cn1c(=O)oc2cc(NC(=O)CCl)ccc21,0,0,0,0,0
O=C1[C@@H]2Cc3c([nH]c4ccccc34)CN2C(=O)CN1CCCO,0,0,0,-,-
CCOc1ccc(NC(=O)COC(=O)Cn2nc(C)c([N+](=O)[O-])c2C)cc1OCC,0,0,+,0,0
COc1ccccc1NC(=O)Cn1c2ccccc2c2nc3n(c(=O)c21)CCS3,0,0,+,0,0
Cc1csc(-c2cc(C(=O)NCc3cc(C(F)(F)F)cc(C(F)(F)F)c3)n[nH]2)c1,0,0,+,0,0
